Measurements collected from several papers.
Compare with care: the assays were run in different laboratories. Values after ≈ are worked out from the molar mass of the structure shown.

CC(=O)N[C@@H](CC(N)=O)C(=O)N[C@@H](CC(N)=O)C(=O)N[C@@H](CC(C)C)C(=O)N[C@H]1CSSC[C@@H](C(=O)N[C@H](C(N)=O)[C@@H](C)O)NC(=O)[C@H](CCCNC(=N)N)NC(=O)[C@H](Cc2c[nH]cn2)NC(=O)[C@H](Cc2cccc3ccccc23)NC(=O)CNC(=O)[C@H](Cc2c[nH]c3ccccc23)NC(=O)[C@H](CC(=O)O)NC(=O)[C@H](CCC(N)=O)NC(=O)[C@H](Cc2c[nH]c3ccccc23)NC(=O)[C@H](C(C)C)NC1=O
solubility (PBS; pH 7.4): 270 µg/mL (≈ 137 µM)

O=C1C=C(N(Cc2ccc(Cl)nc2)CC(F)F)CO1
solubility (water; pH 4): 3200 µg/mL (≈ 11100 µM)

OC(c1ccc(F)cc1)C(F)(F)CCN1CCC(O)(c2ccc(Cl)cc2)CC1 (racemic)
kinetic solubility (PBS; 2 h, pH 7.4, 25 °C): 3.4 µM

CCCc1ccc(-c2ccc([C@@H](CO)C(=O)N[C@H](C)c3ccccc3)cc2)cc1
kinetic solubility (PBS; pH 7.4): < 1 µM

C#Cc1ccc2c(c1)C(c1ccccn1)=NCc1c(-c3cnco3)ncn1-2
kinetic solubility (water; 90 min, 37 °C): 517 µg/mL

CC[C@H](C)[C@H](NC(C)=O)C(=O)N[C@H]1CSSC[C@@H](C(=O)N[C@H](C(N)=O)[C@@H](C)O)NC(=O)[C@H](CCCNC(=N)N)NC(=O)[C@H](Cc2cnc[nH]2)NC(=O)[C@H](Cc2cccc3ccccc23)NC(=O)CNC(=O)[C@H](Cc2c[nH]c3ccccc23)NC(=O)[C@H](CC(=O)O)NC(=O)[C@H](CCC(N)=O)NC(=O)[C@H](Cc2c[nH]c3ccccc23)NC(=O)[C@H](C(C)C)NC1=O
solubility (PBS; pH 7.4): 150 µg/mL (≈ 86.2 µM)

Clc1ccc(CSc2nnc(-c3ccccn3)n2Cc2ccco2)cc1Cl
solubility (aqueous buffer; pH 7.4): 0.14 µg/mL (≈ 0.335 µM)

CC[C@H](C)[C@H](NC(=O)[C@H](CO)NC(=O)[C@H](CCCNC(=N)N)NC(C)=O)C(=O)N[C@H]1CSSC[C@@H](C(=O)N[C@H](C(N)=O)[C@@H](C)O)NC(=O)[C@H](CCCNC(=N)N)NC(=O)[C@H](Cc2c[nH]cn2)NC(=O)[C@H](Cc2cccc3ccccc23)NC(=O)CNC(=O)[C@H](Cc2c[nH]c3ccccc23)NC(=O)[C@H](CC(=O)O)NC(=O)[C@H](CCC(N)=O)NC(=O)[C@H](Cc2c[nH]c3ccccc23)NC(=O)[C@H](C(C)C)NC1=O
solubility (PBS; pH 7.4): 390 µg/mL (≈ 197 µM)

Nc1ncc(-c2nc(N3CCOCC3)nc(N3CCOCC3)n2)c(C(F)F)n1
thermodynamic solubility (shake flask; FaSSIF; 24 h): 7.6 µM

CC(C)CCC[C@@H](C)[C@H]1CC[C@H]2[C@@H]3CC=C4C[C@@H](OCCCNC(=O)CCC(=O)NCCCC[C@H](NC(=O)[C@H]5CCCN5C(=O)[C@H](CCC(=O)O)NC(=O)[C@H](C)NC(=O)[C@@H](NC(=O)C[C@H](O)[C@H](CC(C)C)NC(=O)[C@H](CC(N)=O)NC(=O)[C@@H](NC(=O)[C@@H](N)CCC(=O)O)C(C)C)C(C)C)C(N)=O)CC[C@]4(C)[C@H]3CC[C@]12C
thermodynamic solubility (aqueous buffer; pH 6.5): > 3000 µg/mL
